Measured values taken from ChEMBL document CHEMBL1255227, “Novel pyridylmethylamines as highly selective 5-HT(1A) superagonists” (J Med Chem, 2010).

Tests used:
[1] = Displacement of [3H]8-OH-DPAT from 5-HT1A receptor in pig cortex membranes; format: cell membranes, Sus scrofa
D(3) dopamine receptor = D(3) dopamine receptor (Homo sapiens, UniProt P35462); experiment: Displacement of [3H]Spiperone from human dopamine D3 receptor
Method in brief: (§1)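 Membranes from CHO cells stably expressing the human receptor, at 5-20 μg protein/assay tube, were competed against [3H]spiperone at 0.1-0.4 nM final. […] IC50 came from sigmoid nonlinear regression.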

[2] = Displacement of [3H]Prazosin from adrenergic alpha1 receptor in pig cortex membranes; format: cell membranes, Sus scrofa
[3] = target: 5-hydroxytryptamine receptor 2A (Sus scrofa, UniProt P50129); experiment: Displacement of [3H]Ketanserin from 5-HT2 receptor in pig cortex membranes; format: cell membranes
D(4) dopamine receptor = target: T1, D(4) dopamine receptor (Homo sapiens, UniProt P21917); experiment: Displacement of [3H]Spiperone from human dopamine D4.4 receptor; method in brief: as §1
T1 sequence (P21917 whole entry): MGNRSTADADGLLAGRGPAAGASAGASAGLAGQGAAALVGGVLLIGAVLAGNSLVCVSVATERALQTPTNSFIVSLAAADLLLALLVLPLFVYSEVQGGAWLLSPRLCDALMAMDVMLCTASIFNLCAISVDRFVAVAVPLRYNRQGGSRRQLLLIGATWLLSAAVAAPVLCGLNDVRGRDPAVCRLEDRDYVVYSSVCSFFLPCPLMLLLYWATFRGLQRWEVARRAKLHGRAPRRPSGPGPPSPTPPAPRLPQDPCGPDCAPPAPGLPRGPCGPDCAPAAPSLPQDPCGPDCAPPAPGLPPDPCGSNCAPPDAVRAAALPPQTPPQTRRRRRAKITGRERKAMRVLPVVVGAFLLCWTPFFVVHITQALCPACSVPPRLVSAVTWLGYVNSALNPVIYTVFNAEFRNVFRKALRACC

D(2) dopamine receptor [4] = target: T2, D(2) dopamine receptor (Homo sapiens, UniProt P14416); experiment: Displacement of [3H]Spiperone from human dopamine D2 long receptor; method in brief: as §1
[5] = Displacement of [3H]RX821002 from adrenergic alpha2 receptor in pig cortex membranes
D(2) dopamine receptor [6] = target: T2, D(2) dopamine receptor; experiment: Displacement of [3H]Spiperone from human dopamine D2 short receptor; method in brief: as §1
[7] = Displacement of [3H]WAY-100635 from 5-HT1A receptor in pig cortex membranes; format: cell membranes, Sus scrofa
D(1A) dopamine receptor = D(1A) dopamine receptor (Sus scrofa, UniProt P50130); experiment: Displacement of [3H]SCH23390 from dopamine D1 receptor in pig striatal membranes
[8] = target: T3, 5-hydroxytryptamine receptor 1A (Homo sapiens) (UniProt P08908); experiment: Intrinsic activity at human 5-HT1A receptor expressed in CHO cells assessed as increase of serotonin-induced [35S]GTPgammaS binding relative to serotonin; format: functional, cell-based
T3 sequence (whole entry): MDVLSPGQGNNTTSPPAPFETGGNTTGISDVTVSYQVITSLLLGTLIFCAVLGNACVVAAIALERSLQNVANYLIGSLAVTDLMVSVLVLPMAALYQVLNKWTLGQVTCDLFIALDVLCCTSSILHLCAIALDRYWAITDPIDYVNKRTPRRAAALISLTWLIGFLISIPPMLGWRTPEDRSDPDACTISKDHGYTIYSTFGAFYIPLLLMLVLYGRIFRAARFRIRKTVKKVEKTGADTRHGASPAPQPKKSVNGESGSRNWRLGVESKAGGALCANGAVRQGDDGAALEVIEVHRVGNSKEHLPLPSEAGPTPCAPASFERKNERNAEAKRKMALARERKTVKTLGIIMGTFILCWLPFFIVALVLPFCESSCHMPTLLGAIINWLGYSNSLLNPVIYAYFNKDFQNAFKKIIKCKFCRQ
Method in brief: (§2)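 Membranes from CHO cells stably expressing human 5-HT1A were incubated with 0.1 nM [35S]GTPγS and test compound at eight concentrations (0.01-10000 nM), in hexaduplicate. Values come from a mean curve of four experiments. Emax is expressed relative to the maximal serotonin effect.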

[9] = target: T4, 5-hydroxytryptamine receptor 1A (Homo sapiens, UniProt P08908); experiment: Intrinsic activity at human 5-HT1A receptor expressed in CHO cells assessed as increase of serotonin-induced [35S]GTPgammaS binding; format: functional, cell-based; method in brief: as §2
T4 sequence (P08908 whole entry): T3 sequence (whole entry)

Mus musculus = experiment: Antinociceptive activity against formalin-induced inflammatory pain in mouse assessed as reduction of paw licking at 1 mg/kg, ip; format: functional; design: scale not given: the % may be the effect or the level left; settings: route intraperitoneal

Chain of 5-hydroxytryptamine receptor 2A (P50129 whole entry): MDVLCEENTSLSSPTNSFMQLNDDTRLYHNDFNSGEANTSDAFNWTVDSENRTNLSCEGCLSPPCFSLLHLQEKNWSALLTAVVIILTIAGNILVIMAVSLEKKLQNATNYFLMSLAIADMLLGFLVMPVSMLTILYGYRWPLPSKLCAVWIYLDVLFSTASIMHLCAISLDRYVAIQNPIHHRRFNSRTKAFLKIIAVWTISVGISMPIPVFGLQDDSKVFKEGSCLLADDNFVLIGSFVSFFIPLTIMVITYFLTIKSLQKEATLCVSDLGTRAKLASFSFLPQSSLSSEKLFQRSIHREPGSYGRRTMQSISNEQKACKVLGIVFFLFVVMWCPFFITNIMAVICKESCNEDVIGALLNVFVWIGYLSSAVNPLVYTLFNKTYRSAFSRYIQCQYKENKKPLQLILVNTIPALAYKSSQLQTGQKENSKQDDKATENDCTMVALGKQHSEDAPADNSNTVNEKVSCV
Chain of D(1A) dopamine receptor (P50130 whole entry): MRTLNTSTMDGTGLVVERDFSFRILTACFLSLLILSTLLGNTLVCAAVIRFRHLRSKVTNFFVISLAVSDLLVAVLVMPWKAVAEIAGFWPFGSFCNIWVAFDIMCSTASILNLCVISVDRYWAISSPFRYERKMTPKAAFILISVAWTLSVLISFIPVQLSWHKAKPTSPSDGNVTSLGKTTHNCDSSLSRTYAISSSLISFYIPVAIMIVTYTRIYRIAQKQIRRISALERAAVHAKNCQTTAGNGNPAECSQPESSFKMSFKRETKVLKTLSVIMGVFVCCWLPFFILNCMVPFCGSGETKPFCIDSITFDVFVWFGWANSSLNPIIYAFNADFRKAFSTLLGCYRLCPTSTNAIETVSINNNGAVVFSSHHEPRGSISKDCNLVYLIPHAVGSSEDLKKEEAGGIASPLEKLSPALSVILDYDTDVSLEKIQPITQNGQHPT
Chain of D(3) dopamine receptor (P35462 whole entry): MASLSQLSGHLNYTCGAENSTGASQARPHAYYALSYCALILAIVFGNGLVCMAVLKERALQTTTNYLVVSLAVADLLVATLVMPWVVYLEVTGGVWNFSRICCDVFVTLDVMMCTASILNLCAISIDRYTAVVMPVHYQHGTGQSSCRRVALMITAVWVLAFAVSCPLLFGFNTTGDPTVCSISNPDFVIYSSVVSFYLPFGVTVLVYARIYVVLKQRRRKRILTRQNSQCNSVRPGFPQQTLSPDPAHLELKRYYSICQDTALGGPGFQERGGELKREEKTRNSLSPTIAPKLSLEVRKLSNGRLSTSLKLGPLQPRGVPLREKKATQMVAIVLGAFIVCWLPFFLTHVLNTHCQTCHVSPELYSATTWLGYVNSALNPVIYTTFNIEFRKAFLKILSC
T2 sequence (P14416 whole entry): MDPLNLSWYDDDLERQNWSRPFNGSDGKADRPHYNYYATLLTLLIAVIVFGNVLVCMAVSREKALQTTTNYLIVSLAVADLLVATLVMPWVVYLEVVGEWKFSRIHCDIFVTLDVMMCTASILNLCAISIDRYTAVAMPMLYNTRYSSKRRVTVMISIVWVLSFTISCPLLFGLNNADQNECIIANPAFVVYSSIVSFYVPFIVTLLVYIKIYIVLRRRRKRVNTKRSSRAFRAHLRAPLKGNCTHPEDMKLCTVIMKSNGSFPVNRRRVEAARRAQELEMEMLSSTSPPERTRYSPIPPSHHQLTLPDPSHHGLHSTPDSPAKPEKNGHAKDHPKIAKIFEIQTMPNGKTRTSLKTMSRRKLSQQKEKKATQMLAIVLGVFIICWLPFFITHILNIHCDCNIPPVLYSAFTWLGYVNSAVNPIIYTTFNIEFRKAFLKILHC

SMILES | Ki [1] [nM] | Ki (D(3) dopamine receptor) [µM] | Ki [2] [nM] | Ki [3] [µM] | Ki (D(4) dopamine receptor) [nM] | Ki (D(2) dopamine receptor [4]) [µM] | Ki [5] [µM] | Ki (D(2) dopamine receptor [6]) [µM] | Ki [7] [nM] | Ki (D(1A) dopamine receptor) [µM] | Emax [8] [%] | EC50 [9] [nM] | Activity (Mus musculus) [%]
Cc1ccc(CNCC2(F)CCN(C(=O)c3ccc(F)c(Cl)c3)CC2)nc1 [BEFIRADOL] | 0.33 | 10 | 4500 | 23 | 2000 | 15 | 3.7 | 46 | 1.1 | 26 |  |  | 
Cc1ccc(CNCC2(F)CCN(C(=O)c3csc4ccccc34)CC2)nc1 | 0.86 | 8.7 | 2000 | 22 | 460 | 20 | 1.7 | 54 | 2.7 | 45 | 124 | 10 | 
Cc1ccc(CNCC2(F)CCN(C(=O)c3cc(Br)cs3)CC2)nc1 | 1.8 | 19 | 2300 | 18 | 2000 | 73 | 3.5 | 100 | 6.2 | 34 | 116 | 17 | 
Cc1ccc(CNCC2(F)CCN(C(=O)c3ccco3)CC2)nc1 |  |  |  |  |  |  |  |  | 62 |  | 81 | 15 | 35
Cc1ccc(CNCC2(F)CCN(C(=O)c3cccs3)CC2)nc1 |  |  |  |  |  |  |  |  | 27 |  | 91 | 18 | 45
Cc1ccc(CNCC2(F)CCN(C(=O)c3coc4ccccc34)CC2)nc1 | 1.1 | 12 | 2800 | 53 | 590 | 27 | 2.8 | 28 | 4.2 | 48 | 101 | 16 | 
